# Results gathered from unrelated publications.
# pIC50: −log10 of the molar value.
# Cell line: MCF7
# Effect on: cell growth or viability
Compound,method,time,quantity,value
NS(=O)(=O)c1ccc(-n2nc(C(=O)NN=Cc3ccc(O)cc3)cc2-c2ccccc2)cc1,fluorescence,48 h,pIC50,4.77
CCOC(=O)C(=CNc1ccc(Oc2ccccc2)cc1)C(=O)OCC,MTT,24 h,pIC50,3.99
O=C1CS/C(=N\c2cc(C(F)(F)F)ccc2-c2nnc(N3C(=O)CS/C3=N\c3cc(O)cc(Br)c3)s2)N1c1cc(O)cc(Br)c1,MTT,,pIC50,4.13
O=C(/C=C/c1ccc(F)cc1)c1nc2ccccc2n1Cc1cn([C@@H]2O[C@H](CO)[C@H](O)[C@H](O)[C@H]2O)nn1,LDH,48 h,pIC50,5.70
CC(C)c1cccc(C(C)C)c1N=C1C(=O)N(Cc2cccc(Cl)c2)c2ccccc21,MTT,48 h,pIC50,4.33
O=[N+]([O-])c1ccc(O)c(C=NNc2ccc(Br)cc2)c1,MTT,24 h,pIC50,5.06
NS(=O)(=O)c1ccc(-n2nc(-c3nnc(CCl)o3)cc2-c2ccccc2)cc1,fluorescence,48 h,pIC50,4.50
NNc1nc2ccc(Br)cc2c(=O)n1-c1ccccc1,MTT,48 h,pIC50,4.33
O=C(/C=C/c1ccc(F)cc1)c1nc2ccccc2n1Cc1cn([C@@H]2OC[C@@H](O)[C@H](O)[C@H]2O)nn1,LDH,48 h,pIC50,5.69
COc1ccc(N(Cc2csc(-c3ccc(C)cc3)n2)C(=O)CCCCCC(=O)NO)cc1,MTT,72 h,pIC50,5.48
Cc1nc2ccc(-c3ccc(F)cc3)cc2c(O)c1C(=O)O,MTT,48 h,pIC50,≤ 4.00
Cc1cccc(N=C2C(=O)N(Cc3ccccc3)c3ccccc32)c1,MTT,48 h,pIC50,5.09
O=C(NO)Nc1nc2c(Cl)cc(Cl)cc2c(=O)n1-c1ccc(Cl)cc1,MTT,48 h,pIC50,< 3.70
Cc1nc2ccc(-c3ccc(F)cc3F)cc2c(O)c1C(=O)O,MTT,48 h,pIC50,≤ 4.00
NS(=O)(=O)c1ccc(-n2nc(C(=O)NN3C(=O)c4ccccc4C3=O)cc2-c2ccccc2)cc1,fluorescence,48 h,pIC50,4.41
COc1cccc2c1C(=O)c1c(O)c3c(c(O)c1C2=O)C[C@@](O)(C(=O)CO)C[C@@H]3O[C@H]1C[C@H](N)[C@H](O)[C@H](C)O1,MTT,24 h,pIC50,5.40
COc1ccc(N=C2SCC(=O)N2c2nnc(-c3ccc(C(F)(F)F)cc3N=C3SCC(=O)N3c3ccc(OC)cc3)s2)cc1,MTT,,pIC50,4.13
O=C(C=Cc1cccs1)c1ccc(OCCOc2ccc(C(=O)C=Cc3cccs3)cc2)cc1,MTT,48 h,pIC50,5.10
Cc1ccc(CN2C(=O)C(=Nc3cccc(Cl)c3)c3ccccc32)cc1,MTT,48 h,pIC50,5.65
CCCN1CC(Oc2ccc([C@@H]3c4[nH]c5ccccc5c4C[C@@H](C)N3CC(C)(C)F)cc2)C1,,,pIC50,8.10
COc1ccc2c(-c3nc(-c4ccccc4)no3)nn(Cc3ccncc3)c2c1,,48 h,pIC50,4.06
CC(C)[C@@H](CS(=O)(=O)C(C)C)N1C(=O)[C@@](C)(CC(=O)O)C[C@H](c2cccc(Cl)c2)[C@H]1c1ccc(Cl)cc1,ATP luminescence,48 h,pIC50,~5.41
C(=N\Nc1cc(N/N=C/c2ccc3ccccc3n2)nc(-c2ccccc2)n1)/c1ccc2ccccc2n1,MTT,48 h,pIC50,5.15
COc1cccc(Nc2nc(-c3ccncc3)nc3c2CNCC3)c1,MTT,,pIC50,4.52
Cc1ccc(NNc2nc3ccc(Br)cc3c(=O)n2-c2ccccc2)cc1,MTT,48 h,pIC50,< 3.70
COc1cccc2c1C(=O)c1c(O)c3c(c(O)c1C2=O)C[C@@](O)(C(=O)CO)C[C@@H]3O[C@H]1C[C@H](N)[C@H](O)[C@H](C)O1,MTT,48 h,pIC50,6.30
O=[N+]([O-])c1cc(Br)c(O)c(C=NNc2ccc(Cl)cc2)c1,MTT,24 h,pIC50,4.99
COc1ccccc1/C=N/N=C1\C(=O)Nc2ccccc21,MTT,48 h,IC50,22.1 µg/mL
Clc1ccc(Cn2nc(-c3ncc(-c4ccccc4)s3)c3ccccc32)c(Cl)c1,,48 h,pIC50,4.19
CN1CCC(NC2CCc3[nH]c4c(C(N)=O)ccc(-c5ccccc5Cl)c4c3C2)CC1 (stereo not drawn),,,pIC50,7.79
C[C@H]1[C@H](C)CC[C@]2(C)CC[C@]3(C)C(=CC(=O)[C@@H]4[C@@]5(C)CC[C@@H](O)[C@](C)(C(=O)NCc6cn(-c7ccc(F)cc7)nn6)[C@@H]5CC[C@]43C)[C@H]12,MTT,24 h,pIC50,4.12
O=C(O)c1c[nH]c2ccc(Oc3ccccc3)cc2c1=O,MTT,24 h,pIC50,3.51
O=[N+]([O-])c1ccc(O)c(C=NNc2ccc(Cl)cc2)c1,MTT,24 h,pIC50,5.03
Cc1ccc(CN2C(=O)C(=Nc3cccc(C)c3)c3ccccc32)cc1,MTT,48 h,pIC50,5.55
O=S(=O)([O-])c1ccc(O)c(C=NNC(=S)Nc2cccc3ccccc23)c1.[Na+],MTT,24 h,IC50,> 800 µg/mL
C/C(=N\CCNCCNCC/N=C(\C)c1c(O)c2ccccc2oc1=O)c1c(O)c2ccccc2oc1=O,MTT,48 h,pIC50,5.12
CC(=O)O[C@@]12CO[C@@H]1C[C@H](O)[C@@]1(C)C(=O)[C@H](O)C3=C(C)[C@@H](OC(=O)[C@H](O)[C@@H](NC(=O)OC(C)(C)C)c4ccccc4)C[C@@](O)([C@@H](OC(=O)c4ccccc4)[C@H]21)C3(C)C,MTT,48 h,pIC50,4.03
CCc1ccc(N=C2C(=O)Nc3ccccc32)cc1,MTT,48 h,pIC50,4.29
C(=N\Nc1cc(N/N=C/c2cccc3cccnc23)nc(-c2ccccc2)n1)/c1cccc2cccnc12,MTT,48 h,pIC50,4.98
CC(C)CNC(=S)N/N=C/c1cccc2cc3ccccc3nc12,MTT,48 h,pIC50,< 4.30
C[C@H]1[C@H](C)CC[C@]2(C)CC[C@]3(C)C(=CC(=O)[C@@H]4[C@@]5(C)CC[C@@H](O)[C@](C)(C(=O)NCc6cn(-c7ccc(Cl)cc7)nn6)[C@@H]5CC[C@]43C)[C@H]12,MTT,24 h,pIC50,3.87
Fc1ccccc1Nc1nc(-c2ccncc2)nc2c1CNCC2,MTT,,pIC50,< 4.00
O=C1C(=Nc2ccc(Cl)cc2Br)c2ccccc2N1Cc1ccc(Br)cc1,MTT,48 h,pIC50,5.60
Fc1ccc(NC(=S)N/N=C/c2cccc3cc4ccccc4nc23)cc1,MTT,48 h,pIC50,< 4.30
O=C1C(=Nc2ccc(Cl)cc2Br)c2ccccc2N1Cc1ccc([N+](=O)[O-])cc1,MTT,48 h,pIC50,5.63
C/C(=N\C1CCCCC1/N=C(\C)c1c(O)c2ccccc2oc1=O)c1c(O)c2ccccc2oc1=O (stereo not drawn),MTT,48 h,pIC50,4.18
O=C1C(=Nc2ccccc2Br)c2ccccc2N1Cc1ccccc1,MTT,48 h,pIC50,5.67
O=C1C(Cl)=C(n2cncn2)C(=O)c2ccccc21,MTT,24 h,IC50,26.8 µg/mL
O=C1CSC(=Nc2cc(C(F)(F)F)ccc2-c2nnc(N3C(=O)CSC3=Nc3ccc([N+](=O)[O-])cc3)s2)N1c1ccc([N+](=O)[O-])cc1,MTT,,pIC50,4.10
c1ccc(Cc2nnc(-c3nn(Cc4ccccc4)c4ccccc34)o2)cc1,,48 h,pIC50,3.94
Cc1nc2ccc(-c3ccc(OCc4ccccc4)c(F)c3)cc2c(O)c1C(=O)O,MTT,48 h,pIC50,≤ 4.00
c1ccc(Cn2nc(-c3ncc(-c4ccccc4)s3)c3ccccc32)cc1,,48 h,pIC50,4.13
CC(=O)c1c(O)c2ccccc2oc1=O,MTT,48 h,pIC50,4.49
O=C1CS/C(=N\c2ccccc2Cl)N1c1nnc(-c2ccc(C(F)(F)F)cc2/N=C2\SCC(=O)N2c2ccccc2Cl)s1,MTT,,pIC50,4.33
